Measured values as given in ChEMBL document CHEMBL2380254, “Optimization of tocotrienols as antiproliferative and antimigratory leads” (Eur J Med Chem, 2013).

Columns and labels:
Type in all cases: functional
SF-539 = assay: Growth inhibition of human SF539 cells assessed as cell growth at 10 uM after 48 hrs by sulforhodamine B assay; conditions: SF-539, 48 h, read-out: Activity
How it was run: (§1)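 Single-dose NCI-60 screen: adherent cells in RPMI 1640 with 5% FBS were exposed to 10 µM for 48 h at 37 °C after a 24 h preincubation. They were fixed in situ with cold TCA (10% final), stained with 0.4% SRB in 1% acetic acid, solubilized in 10 mM Tris base, and read at 515 nm. Percent growth was taken relative to time-zero and control plates.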

DU-145 = assay: Growth inhibition of human DU145 cells after 48 hrs by sulforhodamine B assay; conditions: DU-145, 48 h
How it was run: (§2)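 NCI-60 screen: cells in RPMI 1640 with 5% FBS and 2 mM glutamine, 5000–40,000 cells/well, preincubated 24 h. Five concentrations (10-fold dilutions; 100 to 0.001 µM) applied for 48 h at 37 °C. TCA fixation, SRB stain, absorbance at 515 nm. Time-zero plates included; GI50 where 100×(T−T0)/(C−T0)=50.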

NCI-H322M [1] = assay: Growth inhibition of human NCI-H322M cells assessed as cell growth at 10 uM after 48 hrs by sulforhodamine B assay; conditions: read-out: Activity; how it was run: as §1
RXF 393 = assay: Growth inhibition of human RXF393 cells after 48 hrs by sulforhodamine B assay; conditions: RXF 393, 48 h
How it was run: (§3)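 NCI-60 panel cells grown in RPMI 1640 with 5% FBS and 2 mM L-glutamine, seeded at 5000–40,000 cells/well and preincubated 24 h. Five 10-fold dilutions (0.001–100 µM) from DMSO stocks were added for 48 h at 37 °C. Adherent cells were fixed with cold TCA (10% final) for 60 min at 4 °C, stained with 0.4% SRB, and read at 515 nm. GI50 was set where 100×(T−T0)/(C−T0)=50.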

BT-549 = assay: Growth inhibition of human BT549 cells after 48 hrs by sulforhodamine B assay; conditions: BT-549, 48 h; how it was run: as §2
T47D = assay: Growth inhibition of human T47D cells after 48 hrs by sulforhodamine B assay
How it was run: (§4)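 NCI-60 five-dose screen. Cells were grown in RPMI 1640 with 5% FBS and 2 mM L-glutamine, plated at 5000–40,000 cells/well and incubated 24 h before dosing, with T0 plates TCA-fixed. DMSO stocks were diluted to doses of […] and exposed 48 h at 37 °C, 5% CO2. Cells were fixed with cold TCA (final 10%, 60 min, 4 °C), stained with 0.4% SRB in 1% acetic acid for 10 min, solubilized in 10 mM trizma base and read at 515 nm. GI50 is where 100×(T−T0)/(C−T0)=50.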

HOP-92 = assay: Growth inhibition of human HOP92 cells after 48 hrs by sulforhodamine B assay; conditions: HOP-92, 48 h; how it was run: as §2
PC-3 [2] = assay: Growth inhibition of human PC3 cells assessed as cell growth at 10 uM after 48 hrs by sulforhodamine B assay; conditions: PC-3, 48 h, read-out: Activity; how it was run: as §1
MDA-MB-468 = assay: Growth inhibition of human MDA-MB-468 cells after 48 hrs by sulforhodamine B assay; conditions: MDA-MB-468, 48 h; how it was run: as §3
SF-295 = assay: Growth inhibition of human SF295 cells assessed as cell growth at 10 uM after 48 hrs by sulforhodamine B assay; conditions: SF-295, 48 h, read-out: Activity; how it was run: as §1
LOX IMVI = assay: Growth inhibition of human LOXIMVI cells assessed as cell growth at 10 uM after 48 hrs by sulforhodamine B assay; conditions: read-out: Activity
How it was run: (§5)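 NCI-60 single-dose screen at 10 µM: cells in RPMI 1640 with 5% FBS, preincubated 24 h, then exposed 48 h at 37 °C. TCA fixation (16% final for suspension cells), SRB staining, absorbance 515 nm. Percent growth relative to time-zero and untreated control plates; negative values indicate cell kill.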

UO-31 = assay: Growth inhibition of human UO31 cells assessed as cell growth at 10 uM after 48 hrs by sulforhodamine B assay; conditions: UO-31, 48 h, read-out: Activity
How it was run: (§6)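 Single-dose NCI-60 test at 10 µM. Cells were grown in RPMI 1640 with 5% FBS and 2 mM L-glutamine, preincubated 24 h, with T0 plates TCA-fixed. Exposure was 48 h at 37 °C, 5% CO2. Cells were fixed with cold TCA (final 10%, 4 °C, 60 min), stained with SRB and read at 515 nm. Percent growth was taken relative to T0 and untreated control; negative values denote cell kill.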

NCI-H522 [3] = assay: Growth inhibition of human NCI-H522 cells after 48 hrs by sulforhodamine B assay; conditions: NCI-H522, 48 h; how it was run: as §3
OVCAR-4 = assay: Growth inhibition of human OVCAR4 cells after 48 hrs by sulforhodamine B assay; conditions: OVCAR-4, 48 h; how it was run: as §3
NCI-H23 [4] = assay: Growth inhibition of human NCI-H23 cells assessed as cell growth at 10 uM after 48 hrs by sulforhodamine B assay; conditions: NCI-H23, 48 h, read-out: Activity; how it was run: as §1
SN12C [5] = assay: Growth inhibition of human SN12C cells after 48 hrs by sulforhodamine B assay; how it was run: as §4
NCI-H322M [6] = assay: Growth inhibition of human NCI-H322M cells after 48 hrs by sulforhodamine B assay; how it was run: as §3
[7] = Growth inhibition of human Hs 578T cells assessed as cell growth at 10 uM after 48 hrs by sulforhodamine B assay; conditions: read-out: Activity; how it was run: as §5
KM12 = assay: Growth inhibition of human KM12 cells assessed as cell growth at 10 uM after 48 hrs by sulforhodamine B assay; conditions: KM12, 48 h, read-out: Activity; how it was run: as §5
NCI-H522 [8] = assay: Growth inhibition of human NCI-H522 cells assessed as cell growth at 10 uM after 48 hrs by sulforhodamine B assay; conditions: NCI-H522, 48 h, read-out: Activity; how it was run: as §1
PC-3 [9] = assay: Growth inhibition of human PC3 cells after 48 hrs by sulforhodamine B assay; conditions: PC-3, 48 h; how it was run: as §3
MOLT-4 = assay: Growth inhibition of human MOLT4 cells assessed as cell growth at 10 uM after 48 hrs by sulforhodamine B assay; conditions: MOLT-4, 48 h, read-out: Activity
How it was run: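 Single 10 µM dose applied to suspension cells in RPMI 1640 with 5% FBS and 2 mM L-glutamine for 48 h at 37 °C. Settled cells were fixed with 80% TCA (16% final), stained with SRB, and read at 515 nm. Percent growth was calculated against time-zero and untreated control optical densities.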

NCI-H23 [10] = assay: Growth inhibition of human NCI-H23 cells after 48 hrs by sulforhodamine B assay; conditions: NCI-H23, 48 h; how it was run: as §3
SN12C [11] = assay: Growth inhibition of human SN12C cells assessed as cell growth at 10 uM after 48 hrs by sulforhodamine B assay; conditions: read-out: Activity; how it was run: as §6
[12] = Growth inhibition of human HCC2998 cells after 48 hrs by sulforhodamine B assay; conditions: HCC 2998, 48 h; how it was run: as §2
K562 = assay: Growth inhibition of human K562 cells assessed as cell growth at 10 uM after 48 hrs by sulforhodamine B assay; conditions: K562, 48 h, read-out: Activity; how it was run: as §5

SMILES	growth at 10 µM (SF-539) [%]	GI50 (DU-145) [µM]	growth at 10 µM (NCI-H322M [1]) [%]	GI50 (RXF 393) [µM]	GI50 (BT-549) [µM]	GI50 (T47D) [µM]	GI50 (HOP-92) [µM]	growth at 10 µM (PC-3 [2]) [%]	GI50 (MDA-MB-468) [µM]	growth at 10 µM (SF-295) [%]	growth at 10 µM (LOX IMVI) [%]	growth at 10 µM (UO-31) [%]	GI50 (NCI-H522 [3]) [µM]	GI50 (OVCAR-4) [µM]	growth at 10 µM (NCI-H23 [4]) [%]	GI50 (SN12C [5]) [µM]	GI50 (NCI-H322M [6]) [µM]	growth at 10 µM [7] [%]	growth at 10 µM (KM12) [%]	growth at 10 µM (NCI-H522 [8]) [%]	also measured
CC(C)=CCC/C(C)=C/CC/C(C)=C/CC[C@]1(C)CCc2c3c(cc(C)c2O1)OCN(CCCCO)C3	27.4	16.7	48.5	4.68	20.2	16.4	10.1	61.4	15.1	57.3	100	54.9	21.9	16.4	54.8	16.3	17.2	44.8	-89.5	48.5	GI50 (PC-3 [9]): 16.2 µM; growth at 10 µM (MOLT-4): -35.3%; GI50 (NCI-H23 [10]): 17.5 µM; growth at 10 µM (SN12C [11]): 19.3%; GI50 [12]: 9.78 µM
CC(C)=CCC/C(C)=C/CC/C(C)=C/CC[C@]1(C)CCc2c3c(cc(C)c2O1)OCN(C1CCN(Cc2ccccc2)CC1)C3	80.6	1.89	19	1.22	1.89	2.18	0.269	33.2	1.41	93.2	-47.4	57.8	1.81	1.54	38.7	1.46	1.85	-6.43	-44	-24.9	growth at 10 µM (K562): -29.3%; GI50 (PC-3 [9]): 0.581 µM; GI50 (NCI-H23 [10]): 1.51 µM; growth at 10 µM (SN12C [11]): 1.77%; GI50 [12]: 0.626 µM
CC(C)=CCC/C(C)=C/CC/C(C)=C/CC[C@]1(C)CCc2c3c(c(C)c(C)c2O1)OCN(CCCCO)C3	69.6	6.55	84.8	5.63	> 10	> 10	2.9	71.8	2.53	97.2	-90.5	50.7	> 10	3.11	93.5	7.98	> 10	91.6	27.3	86.7	GI50 (PC-3 [9]): 8.37 µM; growth at 10 µM (MOLT-4): 35.8%; GI50 (NCI-H23 [10]): > 10 µM; growth at 10 µM (SN12C [11]): 76.8%; GI50 [12]: 1.84 µM
CC(C)=CCC/C(C)=C/CC/C(C)=C/CC[C@]1(C)CCc2c3c(c(C)c(C)c2O1)OCN(CCCCCCCCO)C3	72.6	2.98	65.3	2.45	3.39	3.03	2.17	26.8	2.57	48.1	-80.1	27.9	2.91	2.81	56.1	2.55	2.7	81.7	15.7	30.9	GI50 (PC-3 [9]): 2.37 µM; growth at 10 µM (MOLT-4): 2.94%; GI50 (NCI-H23 [10]): 3.16 µM; growth at 10 µM (SN12C [11]): 65.8%; GI50 [12]: 2.73 µM
